“Also recorded” adds a separate entry of the source. Like-named read-outs stand apart in the source and are kept apart here.
Key:
[1] = Recovery of thioesters from assay buffer and enzymatic assays; type: physicochemical; conditions: for recovery from the assay buffer: 6 h
rFAAH [2] = target: T1, rFAAH (Rattus norvegicus, UniProt P97612); assay: Lineweaver–Burk kinetic analysis; type: biochemical; conditions: after 3 h preincubation with the enzyme
T1 sequence (P97612 30-579 limits assumed): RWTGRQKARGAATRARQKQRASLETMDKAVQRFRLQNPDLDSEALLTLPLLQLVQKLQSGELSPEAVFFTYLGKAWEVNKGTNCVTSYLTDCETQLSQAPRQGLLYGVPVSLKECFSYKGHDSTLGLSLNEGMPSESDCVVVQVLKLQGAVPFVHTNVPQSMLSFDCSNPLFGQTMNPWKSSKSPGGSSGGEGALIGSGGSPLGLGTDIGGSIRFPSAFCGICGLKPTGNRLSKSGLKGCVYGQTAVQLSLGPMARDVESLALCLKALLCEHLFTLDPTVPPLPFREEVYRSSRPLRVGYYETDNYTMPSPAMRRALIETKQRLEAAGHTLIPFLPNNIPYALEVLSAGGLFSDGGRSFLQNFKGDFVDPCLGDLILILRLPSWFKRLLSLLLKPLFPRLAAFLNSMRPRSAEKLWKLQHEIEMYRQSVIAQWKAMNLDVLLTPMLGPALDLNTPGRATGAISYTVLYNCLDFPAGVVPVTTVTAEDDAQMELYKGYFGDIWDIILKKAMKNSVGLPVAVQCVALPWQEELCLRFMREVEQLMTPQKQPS

rFAAH [3] = target: T1, rFAAH; type: biochemical
neuropathic pain = conditions: cited from earlier work
[4] = test system: endogenous brain levels of FAAH substrates (AEA, OEA, PEA); assay: Brain lipid levels after i.p. inhibitor administration; type: in vivo; conditions: mice, 3 h post i.p. 30 mg/kg, relative to reversible inhibitor 2
[5] = test system: lipid amides in the brain; conditions: mice, i.p.; cited from earlier work
[6] = target: T2, purified recombinant rat FAAH (Rattus norvegicus, UniProt P97612); assay: Reversibility of FAAH inhibition by dialysis dilution; type: biochemical; conditions: 3 h preincubation 22 °C, then dialysis 4 °C, 18 h, 370-fold, pH 9
T2 sequence (P97612 30-579 limits assumed): T1 sequence (P97612 30-579 limits assumed)
Outline: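 Purified recombinant rat FAAH (E. coli-expressed) in pH 9.0 Tris/EDTA/glycerol/Triton X-100/Hepes buffer, preincubated 3 h at 22 °C with test compound (final 80, 100 or 150 nM) or DMSO. Triplicate pre-dialysis activity assay, then dialysis (10 000 MW cutoff) against PBS, 4 °C, 18 h, stirred. Post-dialysis activity assayed in triplicate and expressed as % of DMSO control.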

cannabinoid CB2 receptor = conditions: background statement, ref not given; cited from earlier work
[7] = test system: human ether-a-go-go related gene product (hERG); conditions: background statement, ref not given; cited from earlier work
[8] = test system: common P450 metabolism enzymes; conditions: background statement, ref not given; cited from earlier work
analgesia = conditions: cited from earlier work
[9] = test system: vanilloid (TRP) receptors; conditions: background statement, ref not given; cited from earlier work
cannabinoid CB1 receptor = conditions: background statement, ref not given; cited from earlier work
[10] = enzyme–inhibitor preincubation 0–6 h

Compound | mode of inhibition (Lineweaver–Burk) (rFAAH [2]) | time-dependent change of inhibition potency (in words) (rFAAH [3]; [10]) | increase of brain anandamide levels over that of 2 [4] | recovery of enzyme activity after dialysis dilution [6] | other results
CSC(=O)c1ccc(-c2cnc(C(=O)CCCCCCc3ccccc3)o2)nc1 [compound 5] | reversible, competitive |  |  |  | recovery from the assay buffer [1]: recovered unchanged; recovery from enzymatic assays ([1]; enzymatic assays): recovered unchanged; time-dependent change of inhibition potency (in words) (rFAAH [3]): did not exhibit this time-dependent increase
COC(=O)c1ccc(-c2cnc(C(=O)CCCCCCc3ccccc3)o2)nc1 [compound 3] | reversible, competitive |  |  |  | 
N#CCc1ccc(-c2cnc(C(=O)CCCCCCc3ccccc3)o2)nc1 [compound 14] | noncompetitive | did exhibit increases in potency | approximately 2 fold | failing to restore FAAH activity; also recorded: little or no recovery of enzyme activity | activity in a mouse model of neuropathic pain (neuropathic pain): long acting in vivo activity; duration of elevation of brain lipid amides [5]: > 6 h; time of peak brain lipid amide levels [5]: 1.5 to 3 h
CS(=O)(=O)/C=C/c1ccc(-c2cnc(C(=O)CCCCCCc3ccccc3)o2)nc1 [compound 21] | noncompetitive |  | approximately 2 fold |  | 
CCOC(=O)/C=C/c1ccc(-c2cnc(C(=O)CCCCCCc3ccccc3)o2)nc1 [compound 18] | mixed kinetics |  |  | did not restore enzyme activity | 
O=C(CCCCCCc1ccccc1)c1ncc(-c2ccc(CBr)cn2)o1 [compound 11] | noncompetitive | most pronounced time-dependent increase in potency | approximately 2 fold | failing to restore FAAH activity; also recorded: little or no recovery of enzyme activity | activity in a mouse model of neuropathic pain (neuropathic pain): long acting in vivo activity; duration of elevation of brain lipid amides [5]: > 6 h; time of peak brain lipid amide levels [5]: 1.5 to 3 h
O=C(CCCCCCc1ccccc1)c1ncc(-c2ccccn2)o1 [compound 2] | reversible, competitive | does not display time-dependent inhibition |  | restored full enzyme activity; also recorded: nearly full recovery of enzyme activity | binding to CB2 receptor (cannabinoid CB2 receptor): does not bind; inhibition of hERG [7]: does not significantly inhibit; inhibition of common P450 metabolism enzymes [8]: does not significantly inhibit; analgesic effect (analgesia): induces analgesia; duration of elevation of brain lipid amides [5]: 2 to 3 h; binding to vanilloid (TRP) receptors [9]: does not bind; binding to CB1 receptor (cannabinoid CB1 receptor): does not bind
COC(=N)c1ccc(-c2cnc(C(=O)CCCCCCc3ccccc3)o2)nc1 [compound 8] |  |  |  |  | time-dependent change of inhibition potency (in words) (rFAAH [3]): did not display time-dependent increases in potency
CSC(=O)CCCCc1cnc(C(=O)CCCCCCc2ccccc2)o1 [compound 25] | reversible, competitive |  |  |  | recovery from the assay buffer [1]: recovered unchanged
CCOS(=O)(=O)/C=C/c1ccc(-c2cnc(C(=O)CCCCCCc3ccccc3)o2)nc1 [compound 20] | noncompetitive |  | approximately 2 fold |  | 
N#Cc1ccc(-c2cnc(C(=O)CCCCCCc3ccccc3)o2)nc1 [compound 7] |  |  |  |  | time-dependent change of inhibition potency (in words) (rFAAH [3]): did not display time-dependent increases in potency

Second part, led by results:

mode of inhibition (Lineweaver–Burk) (rFAAH [2]) | time-dependent change of inhibition potency (in words) (rFAAH [3]; [10]) | Compound | increase of brain anandamide levels over that of 2 [4] | recovery of enzyme activity after dialysis dilution [6] | other results
noncompetitive | did exhibit increases in potency | COC(=N)Cc1ccc(-c2cnc(C(=O)CCCCCCc3ccccc3)o2)nc1 [compound 17] |  | do not appear to be even slowly reversible | 
mixed kinetics |  | N#C/C=C/c1ccc(-c2cnc(C(=O)CCCCCCc3ccccc3)o2)nc1 [compound 19] |  | did not restore enzyme activity | 
noncompetitive |  | C[S+]([O-])/C=C/c1ccc(-c2cnc(C(=O)CCCCCCc3ccccc3)o2)nc1 (stereo not shown) [compound 22] | approximately 2 fold |  | 
reversible, competitive |  | CSC(=O)Cc1ccc(-c2cnc(C(=O)CCCCCCc3ccccc3)o2)nc1 [compound 16] |  |  | time-dependent change of inhibition potency (in words) (rFAAH [3]): did not exhibit this time-dependent increase
 | insensitive to preincubation | O=C(CCCCCCc1ccccc1)c1ncc(-c2ccc(CCl)cn2)o1 [compound 12] |  |  | 
